Tests used:
[1] = biological target: T1, Endothelin-1 receptor (Homo sapiens, UniProt P25101); experiment: In vitro inhibition of endothelin binding to human Endothelin A receptor using [125I]-labeled ET-1 competition assay
T1 sequence (P25101 whole entry): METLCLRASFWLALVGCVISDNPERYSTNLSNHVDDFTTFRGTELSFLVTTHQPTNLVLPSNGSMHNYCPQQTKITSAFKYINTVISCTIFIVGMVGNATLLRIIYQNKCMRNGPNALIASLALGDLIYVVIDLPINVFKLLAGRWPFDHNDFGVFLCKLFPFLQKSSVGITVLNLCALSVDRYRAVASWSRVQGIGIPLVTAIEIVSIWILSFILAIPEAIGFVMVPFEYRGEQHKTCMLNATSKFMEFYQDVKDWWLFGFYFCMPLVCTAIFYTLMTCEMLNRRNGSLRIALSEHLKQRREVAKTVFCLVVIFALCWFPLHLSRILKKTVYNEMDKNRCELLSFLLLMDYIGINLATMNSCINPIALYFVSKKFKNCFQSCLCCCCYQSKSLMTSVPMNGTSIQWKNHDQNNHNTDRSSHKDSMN
Summary of the method: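 Membranes from confluent TE 671 cells (endogenous human ETA), DNase-treated, 3 mg/tube. Buffer 30 mM HEPES pH 7.4, 150 mM NaCl, 5 mM MgCl2, 0.05% bacitracin, final 0.25% DMSO. Tracer 4 pM [125I]ET-1, nonspecific binding with 100 nM ET-1. Incubated 16–18 h at 24 °C, centrifuged, bound radioactivity gamma-counted. Run in triplicate.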

[2] = Compound at dose 60 mg/kg was administered to rats and Serum half life was determined; type: ADME, organism-based; parameters: dose 60 mg/kg; settings: rat
[3] = test system: Rattus norvegicus; experiment: % inhibition of ET-1 induced pressor response in conscious rats 30 min after intravenous administration of 15 mg/kg of the compound; type: functional; settings: 0.5 h
Summary of the method: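 Conscious rats rested 60 min in a restrainer. Autonomic blockade by iv atropine methyl nitrate (3 mg/kg) plus propranolol (2 mg/kg). Vehicle was 1 M Tris base or sodium bicarbonate. Control iv bolus ET-1 challenge ([…]), antagonist iv bolus once MAP returned to baseline, second ET-1 challenge 30 min later. Inhibition = 100 × (control − antagonist max pressor response)/control max pressor response.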

[4] = biological target: T2, Endothelin receptor type B (Homo sapiens, UniProt P24530); experiment: In vitro inhibition of endothelin binding to human Endothelin B receptor using [125I]-labeled ET-1 competition assay
T2 sequence (P24530 whole entry): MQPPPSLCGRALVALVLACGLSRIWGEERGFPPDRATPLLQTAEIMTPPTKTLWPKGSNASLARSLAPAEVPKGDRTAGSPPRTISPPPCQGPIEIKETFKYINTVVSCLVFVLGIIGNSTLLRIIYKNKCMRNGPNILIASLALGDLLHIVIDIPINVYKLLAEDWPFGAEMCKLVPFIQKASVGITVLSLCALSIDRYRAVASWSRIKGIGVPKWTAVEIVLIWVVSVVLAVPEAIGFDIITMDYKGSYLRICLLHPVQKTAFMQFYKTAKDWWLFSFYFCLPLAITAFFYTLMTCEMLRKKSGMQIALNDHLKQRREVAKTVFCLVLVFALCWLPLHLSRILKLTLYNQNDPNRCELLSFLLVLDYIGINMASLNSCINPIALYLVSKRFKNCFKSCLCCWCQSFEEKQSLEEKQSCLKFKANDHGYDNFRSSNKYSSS
Summary of the method: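 Membranes (0.75 mg/tube) from COS 7 cells transfected with human ETB. Buffer 30 mM HEPES pH 7.4, 150 mM NaCl, 5 mM MgCl2, 0.05% bacitracin, final 0.25% DMSO. Tracer 4 pM [125I]ET-1, nonspecific binding with 100 nM ET-1. Incubated 16–18 h at 24 °C, bound radioactivity gamma-counted. Run in triplicate.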

[5] = Compound at dose 60 mg/kg was administered to rats and Serum half life was determined; range = 2.5-3 h; type: ADME, organism-based; parameters: dose 60 mg/kg; settings: rat

IC50 [1] | half-life [2] | IC50 [4] | half-life [5] | Compound | inhibition in vivo at 15 mg/kg [3]
0.0034 µM | 2.5 h | 40.4 µM |  | Cc1noc(NS(=O)(=O)c2ccsc2C(=O)Nc2cc3c(cc2C#N)OCO3)c1Cl | 20%
0.015 µM |  |  |  | Cc1ccc(NC(=O)c2sccc2S(=O)(=O)Nc2onc(C)c2Cl)cc1 | 
0.019 µM |  | 10.1 µM |  | Cc1noc(NS(=O)(=O)c2ccsc2C(=O)Nc2ccc3c(c2)OCO3)c1Br | 
0.01 µM |  | 32.6 µM | 3 h | CC(=O)c1cc2c(cc1NC(=O)c1sccc1S(=O)(=O)Nc1onc(C)c1Cl)OCO2 | 18%
0.085 µM |  | 63.1 µM |  | COc1cccc(NC(=O)c2sccc2S(=O)(=O)Nc2onc(C)c2Br)c1 | 
0.132 µM |  | 61.7 µM |  | COc1ccccc1NC(=O)c1sccc1S(=O)(=O)Nc1onc(C)c1Br | 
0.031 µM |  | > 100 µM |  | CC(=O)c1cc2c(cc1NC(=O)c1sccc1S(=O)(=O)Nc1onc(C)c1C)OCO2 | 
0.549 µM |  | > 100 µM |  | COC(=O)c1cc(OC)c(OC)cc1NC(=O)c1sccc1S(=O)(=O)Nc1onc(C)c1Cl | 
0.054 µM |  | 5.89 µM |  | CCC(C)c1ccc(NC(=O)c2sccc2S(=O)(=O)Nc2onc(C)c2Br)cc1 (stereo not drawn) | 
1.43 µM |  | > 100 µM |  | COc1cc(NC(=O)c2sccc2S(=O)(=O)Nc2onc(C)c2Cl)c(C(=O)O)cc1OC | 
0.0061 µM |  | 15.8 µM |  | CC(=O)OCCOc1cc2c(cc1NC(=O)c1sccc1S(=O)(=O)Nc1onc(C)c1Cl)OCO2 | 
0.024 µM |  | 30.2 µM |  | COc1ccc(NC(=O)c2sccc2S(=O)(=O)Nc2onc(C)c2Br)cc1 | 
0.012 µM |  | 9.12 µM |  | Cc1ccc(NC(=O)c2sccc2S(=O)(=O)Nc2onc(C)c2Br)cc1 | 
0.0039 µM |  | 12.2 µM |  | COc1cc(C#N)c(NC(=O)c2sccc2S(=O)(=O)Nc2onc(C)c2Cl)cc1OC | 
1.29 µM |  | > 100 µM |  | Cc1nnc(NC(=O)c2sccc2S(=O)(=O)Nc2onc(C)c2Cl)s1 | 
 |  | > 100 µM |  | Cc1noc(NS(=O)(=O)c2ccsc2C(N)=O)c1Br | 
0.0108 µM |  | 61 µM |  | COc1cc(NC(=O)c2sccc2S(=O)(=O)Nc2onc(C)c2Cl)c(C(N)=O)cc1OC | 
 |  | 35.5 µM |  | Cc1cc2c(cc1NC(=O)c1sccc1S(=O)(=O)Nc1onc(C)c1Cl)OCO2 | 
0.0093 µM |  |  |  | Cc1noc(NS(=O)(=O)c2ccsc2C(=O)Nc2cc3c(cc2CC(=O)N(C)C)OCO3)c1Cl | 
0.933 µM |  | 7.59 µM |  | COc1cccc(NCc2sccc2S(=O)(=O)Nc2onc(C)c2Br)c1 | 
0.229 µM |  | 97.7 µM |  | Cc1noc(NS(=O)(=O)c2ccsc2C(=O)NCc2ccccc2)c1Br | 
0.0038 µM |  | 25.7 µM |  | Cc1noc(NS(=O)(=O)c2ccsc2C(=O)Nc2cc3c(cc2CC#N)OCO3)c1Cl | 

IC50 [1] | half-life [2] | IC50 [4] | half-life [5] | Compound | inhibition in vivo at 15 mg/kg [3]
0.047 µM |  | 6.92 µM |  | Cc1noc(NS(=O)(=O)c2ccsc2C(=O)Nc2ccc(C(C)(C)C)cc2)c1Br | 
0.015 µM |  | 51.9 µM |  | COc1ccc(NC(=O)c2sccc2S(=O)(=O)Nc2onc(C)c2Cl)c(OC)c1 | 
0.977 µM |  | 8.71 µM |  | Cc1noc(NS(=O)(=O)c2ccsc2C(=O)Nc2ccc(-c3ccccc3)cc2)c1Br | 
0.214 µM |  | 19.5 µM |  | Cc1noc(NS(=O)(=O)c2ccsc2C(=O)Nc2ccccc2C(=O)O)c1Br | 
0.065 µM |  |  |  | Cc1noc(NS(=O)(=O)c2ccsc2C(=O)Nc2ccc(O)nn2)c1Br | 
0.013 µM |  | 44.7 µM |  | Cc1ccc(NC(=O)c2sccc2S(=O)(=O)Nc2onc(C)c2Cl)nc1 | 
0.166 µM |  | 77.6 µM |  | Cc1noc(NS(=O)(=O)c2ccsc2C(=O)Nc2ccccc2)c1Br | 
0.032 µM |  | 67.6 µM |  | Cc1ccc(NC(=O)c2sccc2S(=O)(=O)Nc2onc(C)c2C)cc1 | 
0.2 µM |  | 6.17 µM |  | CCCCc1ccc(NC(=O)c2sccc2S(=O)(=O)Nc2onc(C)c2Br)cc1 | 
 |  | 117 µM |  | Cc1noc(NS(=O)(=O)c2ccsc2C(=O)Nc2cccc(C(=O)O)c2)c1Br | 
0.02 µM |  | 4.37 µM |  | Cc1noc(NS(=O)(=O)c2ccsc2C(=O)Nc2ccc(C(C)C)cc2)c1Br | 
0.017 µM |  | 7.41 µM |  | CCc1ccc(NC(=O)c2sccc2S(=O)(=O)Nc2onc(C)c2Br)cc1 | 
0.027 µM |  | > 100 µM |  | Cc1ccccc1NC(=O)c1sccc1S(=O)(=O)Nc1onc(C)c1Br | 
1.91 µM |  | > 100 µM |  | Cc1noc(NS(=O)(=O)c2ccsc2C(=O)N(C)c2ccccc2)c1Br | 
0.0051 µM |  | 14.4 µM |  | Cc1noc(NS(=O)(=O)c2ccsc2C(=O)Nc2cc3c(cc2OCCO)OCO3)c1Cl | 
0.006 µM |  | 9.08 µM |  | Cc1noc(NS(=O)(=O)c2ccsc2C(=O)Nc2cc3c(cc2CCCO)OCO3)c1Cl | 
0.0066 µM |  | 8.24 µM |  | Cc1ccc(NC(=O)c2sccc2S(=O)(=O)Nc2onc(C)c2Cl)c(O)c1 | 
0.146 µM |  | 67.5 µM |  | Cc1noc(NS(=O)(=O)c2ccsc2C(=O)Nc2cccc(O)c2)c1Br | 
0.104 µM |  | 67.4 µM |  | Cc1cccc(NC(=O)c2sccc2S(=O)(=O)Nc2onc(C)c2Br)c1 | 
0.057 µM |  |  |  | Cc1cc(NC(=O)c2sccc2S(=O)(=O)Nc2onc(C)c2Cl)no1 | 
0.0026 µM |  | 14 µM |  | COc1ccc(NC(=O)c2sccc2S(=O)(=O)Nc2onc(C)c2Cl)c(C)c1 | 

Reference: ChEMBL document CHEMBL1130042, “Structure-activity relationships of N2-aryl-3-(isoxazolylsulfamoyl)-2-thiophenecarboxamides as selective endothelin receptor-A antagonists” (J Med Chem, 1997)
